Assay outcomes as filed in PubChem BioAssay.
E coli WT exp – growth inhibitors of E. coli BW25113 wild type; OD600 absorbance; growth inhibition, % at 100 µM; actives 0.15% (n = 98,000); AID 710;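 active = growth inhibition above about 50% at one test dose, limit read from the data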;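 also: growth measured after 20 h incubation at 37 °C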
PostGolgi yeast – growth inhibition of a yeast mutant, post-Golgi transport screen. inhibition, % at 10 µM. actives 0.9% (n = 98,000). post-Golgi transport phenotypic cell assay. AID 739;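 also: yeast cells grown in 1536-well plates; yeast grown about 18 h at 30C before absorbance read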
PostGolgi ctrl – yeast control strain growth, post-Golgi counter-screen; efflux-deficient yeast background strain, growth absorbance A615, 16 h; inhibition, % at 10 µM; actives 5% (n = 98,000); AID 738
Candida biofilm – kills Candida albicans biofilms; C. albicans biofilm + clotrimazole, Alamar Blue; inhibition, % at 6 µM; actives 0.14% (n = 85,000); AID 834;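 active = inhibition above 20%; inactive = inhibition below 20%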;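 also: preformed 24 hr biofilms exposed to compound for 48 hr; 0% = biofilm without compound and 100% = blank killed by clotrimazole plus chlorhexidine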
Pyk2 oligo antag – blocks oligomerization of human Pyk2 in cells; Q14289; Q293 cells, Pyk2 FERM NanoBiT luminescence; active compounds read low; z-score (the deposit names both 25 µM and 10 µM); actives 0.83% (n = 99,000); AID 1347419;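 active = Z-score of -3 or lower, scaled per plate to the spread of control and sample wells; inactive = z-score above -3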;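 also: negative z-score means lost luminescence so less FERM oligomerization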
Ecoli tolC – growth inhibitors of E. coli BW25113 tolC mutant. OD615. growth inhibition, % at 10 µM (by protocol). actives 2.2% (n = 65,000);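 active = growth inhibition at or above a cutoff equal to the mean over every tested compound plus 3 SD, cut at about 60% in these data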;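 also: growth measured after 20 h incubation at 37 °C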
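Doses: one dose of 10 µM final / Material: E. coli BW25113 ΔtolC::kan, tolC deletion mutant strain / Buffer or medium: LB with kanamycin 50 µg/mL / Evaluation: percent growth inhibition / Detection: optical density read at 615 nm / Incubation: 37 °C, 20 h exposure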
* hit, by the source's call; x = not tested or not shown. In the library only some 6.5% were active in any assay of this set; here they are far more common. Rule as the data show it, unless noted: active = inhibition above about 30%; inactive = the rest.

SMILES	E coli WT exp	PostGolgi yeast	PostGolgi ctrl	Candida biofilm	Pyk2 oligo antag	Ecoli tolC
O=C(Cn1ncc(Cl)c(Cl)c1=O)c1ccc(Cl)cc1	x	x	x	3	-0.81	x
COc1ccc(C/C(N)=N/OC(=O)C(c2ccccc2)c2ccccc2)cc1OC	-6	0	24	x	-1.9	x
O=c1[nH]cnc2c1sc1nc3c(c(-c4ccc(Cl)cc4)c12)CCC3	-3	13	16	x	-0.74	x
CCCCCc1cc(O)c2c(C)cc(=O)oc2c1	-3	9	61*	0	-2.7	86*
CC(C)Sc1nnc(Cn2c(=O)sc3ccccc32)n1-c1ccccc1	2	4	32*	-8	x	1
Cc1ccccc1NC(=O)C1CCCN(S(=O)(=O)c2cccc3cccnc23)C1 (stereo not drawn)	0	-6	31*	18	x	7
C=CCn1c(SCC(=O)c2c(N)n(CCC)c(=O)n(C)c2=O)nc2sc(CC)cc2c1=O	-2	-2	12	4	0.04	x
CCC(=O)Nc1cccc(-c2nnc(-c3cccc(NC(=O)CC)c3)o2)c1	3	-2	9	3	-2.3	x
COc1cccc(NC(=O)c2ccc(CN3CCN(c4ccccc4)CC3)cc2)c1	-5	37*	-4	0	-0.39	32
C(=N\n1cnnc1)/c1cn(Cc2ccccc2)c2ccccc12	-10	-2	16	7	0	11
COc1ccc(S(=O)(=O)N2CCN(C(=O)COc3ccc4c(C)cc(=O)oc4c3)CC2)cc1	-8	5	30*	0	x	-4
CC(=O)NCCc1cc2ccc(C)cc2[nH]c1=O	3	24	-2	3	-0.33	-22
C(=N\Nc1ncnc2sc3c(c12)CCC3)/c1ccncc1	3	-3	12	x	-1.1	x
Cc1ccc(N2CC(C(=O)Nc3ccccc3C(=O)NC3CCCCC3)CC2=O)cc1C (stereo not drawn)	x	x	x	4	0.14	x
CCN(CCCNC(=O)CCc1nc(-c2ccc(C)cc2)no1)c1cccc(C)c1	-16	8	36*	6	1.4	91*
CCCn1c(=S)[nH]c2cc(C(=O)N3CCc4ccccc43)ccc2c1=O	-4	-2	103*	9	-1.1	x
COc1cc(CNC2CCCC2)cc(Cl)c1OCc1ccccc1Cl	16	8	33*	x	-0.64	x
Cc1ncsc1CCOC(=O)C12CC3CC(CC(C3)C1)C2	12	-3	46*	x	-0.32	x
CSc1nnc(CSCc2ccc(Cl)cc2Cl)n1-c1ccccc1	-6	-2	51*	x	-1.2	x
COC(=O)c1scc(C)c1NC(=O)C1CCCCC1	-1	1	8	8	1.1	x
CC1CCCCN1CCNC(=O)Cn1nc(-c2ccccc2)ccc1=O (stereo not drawn)	-2	39*	0	-5	2.6	-16
CCOC(=O)C1=C(C)NC(=O)NC1c1c(OCC(=O)N2CCCCC2)ccc2ccccc12 (stereo not drawn)	3	14	-11	4	-0.96	2
COC(=O)C1CN(S(=O)(=O)c2ccc(C)cc2)CCN1S(=O)(=O)c1ccc(C)cc1 (stereo not drawn)	-3	-2	7	4	-3.7*	9
O=C(OCn1nnc2ccccc2c1=O)c1cn(-c2ccccc2)nc1-c1cccnc1	2	34*	4	-1	-4.1*	15
COc1cc(C)c(S(=O)(=O)NCc2ccc3c(c2)OCO3)cc1C	2	6	10	27*	x	22
SMILES	E coli WT exp	PostGolgi yeast	PostGolgi ctrl	Candida biofilm	Pyk2 oligo antag	Ecoli tolC
CCC(C)(C(=O)NC1CCCCC1)N(Cc1ccco1)C(=O)Cc1cccs1 (stereo not drawn)	-3	-11	2	7	0.57	x
O=c1[nH]c(CN2CCN(Cc3ccc4c(c3)OCO4)CC2)nc2ccccc12	x	x	x	x	0.19	-8
O=C1c2ccccc2NC(c2ccc(Cl)cc2Cl)N1Cc1ccccc1 (stereo not drawn)	-17	12	36*	6	-1.2	x
Cc1cc(S(=O)(=O)NCc2cccnc2)ccc1-n1cnnn1	0	1	-2	5	0.26	-16
CN(C)CCNC(=S)Nc1ccc(Cl)cc1	12	2	5	x	0.13	x
Cc1ncc(N=Nc2ccccc2)c(-c2ccccc2)n1	3	5	4	x	-0.81	x
O=C(c1cc2c(s1)-c1ccccc1OC2)N1CCN(c2ccccc2)CC1	-9	-10	55*	2	x	x
COc1ccc(CN(C#N)c2nc(SC)nc(N(C)C)n2)cc1	-19	-9	41*	4	-1.9	4
Cc1ccc(S(=O)(=O)Cc2ccc(C(=O)N3CCN(c4cc(C)ccc4C)CC3)o2)cc1	-17	-2	37*	x	0.19	39
COc1cc(C)c(Cl)c(C)c1S(=O)(=O)NCc1ccc2c(c1)OCO2	2	-7	6	-5	1.1	-10
O=S(=O)(c1ccccc1)c1cnn(-c2ccccc2)c1-c1ccc(F)cc1	-2	-3	30	x	-2.3	x
CCOc1ccc(-n2c(C)nc3c(cnn3-c3ccc(Cl)cc3)c2=O)cc1	-7	10	14	x	1.4	-14
COc1ccc2c(c1)c(=O)oc1cc(OCC(=O)NC3CCCCC3)ccc12	0	81*	93*	12	1.1	x
Nc1ccc(C(=O)N/N=C2\CCCc3c2[nH]c2ccccc32)cc1	-9	-5	44*	x	-0.45	x
COC(=O)C1=CN(c2cccc(C)c2)C=C(C(=O)OC)C1c1cc(OC)c(O)c([N+](=O)[O-])c1	-10	-2	67*	x	-2.7	x
Cc1ccc(OCCNC(=O)/C=C/c2ccc([N+](=O)[O-])cc2)cc1C	-9	-6	1	x	2.3	x
CN(CC(=O)NCc1ccc2c(c1)OCO2)S(=O)(=O)c1ccc(Br)s1	11	9	-4	0	0.31	-3
COC(=O)C1=C(C)OC(N)=C(C#N)C1c1cccnc1 (stereo not drawn)	-3	4	-1	3	0.22	x
CC1=C(C(=O)OCC(C)C)C(c2ccccc2Cl)NC(=O)N1C (stereo not drawn)	5	-2	14	x	x	12
COc1ccc(CN(Cc2ccccn2)C(=O)CN2C(=O)COc3ccccc32)cc1	-6	-11	1	8	-0.47	7
CC(C)C(=O)N/N=C/c1ccc(OCc2ccccc2)cc1	-5	1	5	x	0.52	x
COC(Cc1nnc(SC)n1-c1ccccc1)OC	-1	-24	0	x	1.1	x
CN1CCN(c2oc(-c3ccco3)nc2S(=O)(=O)c2ccccc2)CC1	-6	2	0	3	0.32	-4
Brc1ccc(-c2csc(-c3c[nH]c4ccccc34)n2)cc1	-20	-4	24	x	-0.35	x
O=C(c1ccco1)N1CCN(C(=O)N2c3ccccc3Sc3ccccc32)CC1	-7	-3	44*	7	-0.73	11
SMILES	E coli WT exp	PostGolgi yeast	PostGolgi ctrl	Candida biofilm	Pyk2 oligo antag	Ecoli tolC
CCN(Cc1ccccc1)C(=O)CCc1nc(-c2ccc(C)cc2)no1	-9	-4	42*	3	-1.1	88*
CCc1nc(N)c(C#N)c(-c2ccccc2OC)c1C	-8	31*	4	4	-0.95	12
COC(=O)c1ccc(NC(=O)CSCc2ccccc2C)cc1	3	1	4	-6	-0.91	x
Fc1ccc(N2CCN(C(c3cccs3)c3nnnn3CCc3ccccc3)CC2)cc1 (stereo not drawn)	-27	12	37*	-1	-2.1	20
Cc1ccc(C2CC(c3cccs3)=NN2C(=O)c2ccc(Br)o2)cc1 (stereo not drawn)	-26	93*	83*	20	-1.4	x
Cc1cccc(NS(=O)(=O)c2ccc(C)c(C(=O)OCC(=O)Nc3cc(C)on3)c2)c1	0	-2	3	11	-3.8*	8
OCCNCCCOc1ccc(Cl)cc1Br	17	7	-1	x	0.39	x
